Tests used:
A549 = test: Cytotoxicity against human A549 cells after 72 hrs by MTT assay; assay type: functional, cell-based
Method in brief: (§1)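 Cells kept in RPMI-1640 with 10% FBS, 2 mM L-glutamine and gentamicin; seeded at 1×10⁴ cells/well, attached overnight at 37 °C, 5% CO₂. Compounds dissolved in DMSO, diluted into FBS-free medium, tested at […], 10⁻⁵, 10⁻⁶, 10⁻⁷ M in triplicate for 72 h. MTT (5 mg/ml) added for 3 h at 37 °C, formazan dissolved in DMSO, OD read at 590 nm; viability loss versus untreated controls, IC50 read graphically; melphalan as positive control.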

SK-OV-3 = test: Cytotoxicity against human Scov3 cells after 72 hrs by MTT assay; assay type: functional, cell-based; method in brief: as §1
[1] = Cytotoxicity against human Caov3 cells after 72 hrs by MTT assay; assay type: functional, cell-based, Caov-3; method in brief: as §1
[2] = Homo sapiens, A549, 72 h, read-out: IC50
[3] = Homo sapiens, SK-OV-3, 72 h, read-out: IC50
[4] = Homo sapiens, Caov-3, 72 h, read-out: IC50

Compound | IC50 (A549; a549) | IC50 (SK-OV-3; sk-ov-3) | IC50 ([1]; caov-3) | IC50 (A549; [2]) [µM] | IC50 (SK-OV-3; [3]) [µM] | IC50 [1, 4] [µM]
CN1C/C(=C/c2cccs2)C(=O)/C(=C/c2cccs2)C1 | Non-toxic | Non-toxic | Non-toxic | – | – | –
CCOP(=O)(OCC)N1C/C(=C\c2cccs2)C(=O)/C(=C/c2cccs2)C1 | – | – | – | 27 | 30 | 26
CCOP(=O)(CCCN1C/C(=C\c2cccs2)C(=O)/C(=C/c2cccs2)C1)OCC | – | – | – | 30 | 40 | 40
CCOP(=O)(CN1C/C(=C\c2cccs2)C(=O)/C(=C/c2cccs2)C1)OCC | – | – | – | 15 | 38 | 20
N[C@@H](Cc1ccc(N(CCCl)CCCl)cc1)C(=O)O [MELPHALAN] | – | – | – | – | – | 50
O=C1/C(=C/c2cccs2)CN(P(=O)(Oc2ccccc2)Oc2ccccc2)C/C1=C\c1cccs1 | – | – | – | 35 | 60 | 44
O=C1/C(=C/c2cccs2)CNC/C1=C\c1cccs1 | Non-toxic | Non-toxic | Non-toxic | – | – | –
CCOP(=O)(CCN1C/C(=C\c2cccs2)C(=O)/C(=C/c2cccs2)C1)OCC | – | – | – | 35 | 64 | 70
CN1C/C(=C\c2cccs2)C(=O)/C(=C/c2cccs2)C1 | – | – | Non-toxic | 80 | 85 | –
